{
  "source": "ChEMBL document CHEMBL1153806",
  "about": "“Preclinical efficacy of a carboxylesterase 2-activated prodrug of doxazolidine” (J Med Chem, 2009)",
  "key": {"Mus musculus [1]": {"tested_on": "Mus musculus", "assay": "Toxicity in athymic nude mouse xenografted with human NCI-H1435 cells expressing CES2 gene assessed as thickening of Bowman's capsule in glomerulus administered with six iv injection of 4 mg/kg by hematoxylin/eosin staining-based microscopy", "type": "organism-based", "parameters": "dose 4 mg/kg, route intravenous", "conditions": "in vivo", "method_in_brief": "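Female athymic nude mice, 4–6 weeks old, 10 per group. About 2 × 10⁶ H1435 cells were implanted s.c. into the left flank. I.v. tail-vein doses (Dox-equivalent) were given on days 7, 14, 21, 56, 63 and 70 in 5% DMSO/95% D5W. At sacrifice, organs were fixed in 10% formalin for 24 h and paraffin-embedded. Sections were cut at 4 µm and stained with hematoxylin/eosin for microscopy.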"}, "Mus musculus [2]": {"tested_on": "Mus musculus", "assay": "Toxicity in NOD/SCID mouse xenografted with human HepG2 cells expressing CES2 gene assessed as survival at 4 mg/kg, iv administered on day 7, 14 and 21 after tumor implantation", "type": "organism-based", "parameters": "dose 4 mg/kg, route intravenous", "conditions": "in vivo", "method_in_brief": "(§1)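 Female NOD/SCID mice, 4–6 weeks old, 10 per group. About 1.5 × 10⁷ N-Hep G2 cells were injected s.c. into the left flank. Tail-vein i.v. dosing (mg/kg Dox-equivalent weight) was given on days 7, 14 and 21. Vehicle was 5% DMSO/95% D5W, and controls received vehicle only. Body weight was measured weekly over the first 5 weeks. Survival was followed to study end.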"}, "Mus musculus [3]": {"tested_on": "Mus musculus", "assay": "Toxicity in NOD/SCID mouse xenografted with human HepG2 cells expressing CES2 gene assessed as body weight change at 4 mg/kg, iv administered on day 7, 14 and 21 after tumor implantation", "type": "organism-based", "parameters": "dose 4 mg/kg, route intravenous", "conditions": "in vivo", "method_in_brief": "as §1"}, "Mus musculus [4]": {"tested_on": "Mus musculus", "assay": "Toxicity in NOD/SCID mouse xenografted with human HepG2 cells expressing CES2 gene assessed as occurrence of diarrhea at 3 mg/kg, iv administered on day 7, 14 and 21 after tumor implantation", "type": "organism-based", "parameters": "dose 3 mg/kg, route intravenous", "conditions": "in vivo"}, "HepG2": {"tested_on": "HepG2", "assay": "Antitumor activity against human HepG2 cells expressing CES2 gene xenografted in NOD/SCID mouse assessed as inhibition of tumor growth at 3 mg/kg, iv administered on day 7, 14 and 21 after tumor implantation", "type": "functional, organism-based", "parameters": "dose 3 mg/kg", "method_in_brief": "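NOD/SCID females, 4–6 weeks old, each given ~1.5 × 10⁷ N-Hep G2 cells s.c. in the left flank; 10 mice/group. Dosed i.v. by tail vein on days 7, 14 and 21, in mg/kg Dox-equivalent, from DMSO diluted into D5W (5% DMSO/95% D5W), 100 µL/mouse. Vehicle-only controls. The 3 mg/kg group was redosed at 5 mg/kg on days 45 and 52. Tumor volume (π × short diameter² × long diameter/6) measured weekly.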"}, "NCI-H1435 [5]": {"tested_on": "NCI-H1435", "assay": "Antitumor activity against human NCI-H1435 cells expressing CES2 gene xenografted in athymic nude mouse assessed as inhibition of tumor growth at 3 mg/kg, iv administered on day 7, 14 and 21 after tumor implantation", "type": "functional, organism-based", "parameters": "dose 3 mg/kg", "method_in_brief": "(§2)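 Athymic nude females, 4–6 weeks old, given ~2 × 10⁶ H1435 cells s.c. in the left flank on day 0; 10 mice/group. I.v. tail-vein doses (Dox-equivalent mg/kg) in 5% DMSO/95% D5W on days 7, 14 and 21, with all groups retreated on days 56, 63 and 70; vehicle controls. Caliper volume π × short² × long/6. Cube roots analysed with day-7 size as baseline covariate, by period.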"}, "Mus musculus [6]": {"tested_on": "Mus musculus", "assay": "Toxicity in athymic nude mouse xenografted with human NCI-H1435 cells expressing CES2 gene assessed as appearance of fibrotic damage in heart tissue administered with six iv injection of 3 to 4 mg/kg by hematoxylin/eosin staining-based microscopy", "type": "organism-based", "parameters": "dose 3-4 mg/kg, route intravenous", "conditions": "in vivo", "method_in_brief": "(§3)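 Hearts and livers taken from the H1435 nude-mouse study (six i.v. injections) after CO₂/cervical dislocation. Fixed in 10% formalin for 24 h, paraffin-embedded, and cut at 4 µm. Slides deparaffinized in xylene and ethanol, stained with Mayer's hematoxylin for 2 min, blued in 1% ammonium hydroxide, and counterstained with eosin for 30 s. Examined by light microscopy.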"}, "NCI-H1435 [7]": {"tested_on": "NCI-H1435", "assay": "Antitumor activity against human NCI-H1435 cells expressing CES2 gene xenografted in athymic nude mouse assessed as inhibition of tumor growth at 4 mg/kg, iv administered on day 7, 14 and 21 after tumor implantation", "type": "functional, organism-based", "parameters": "dose 4 mg/kg", "method_in_brief": "as §2"}, "NCI-H1435 [8]": {"tested_on": "NCI-H1435", "assay": "Antitumor activity against human NCI-H1435 cells expressing CES2 gene xenografted in athymic nude mouse assessed as reduction in tumor size at 3 to 4 mg/kg, iv administered on day 7, 14 and 21 after tumor implantation", "type": "functional, organism-based", "method_in_brief": "as §2"}, "NCI-H460": {"tested_on": "NCI-H460", "assay": "Cytotoxicity against human H460 cells expressing CES2 gene"}, "Mus musculus [9]": {"tested_on": "Mus musculus", "assay": "Toxicity in athymic nude mouse xenografted with human NCI-H1435 cells expressing CES2 gene assessed as occurrence of fatty liver administered with six iv injection of 3 mg/kg by hematoxylin/eosin staining-based microscopy", "type": "organism-based", "parameters": "dose 3 mg/kg, route intravenous", "conditions": "in vivo", "method_in_brief": "as §3"}, "Mus musculus [10]": {"tested_on": "Mus musculus", "assay": "Toxicity in athymic nude mouse xenografted with human NCI-H1435 cells expressing CES2 gene assessed as inflammatory cell infiltration in ileum administered with six iv injection of 3 to 4 mg/kg by hematoxylin/eosin staining-based microscopy", "type": "organism-based", "parameters": "dose 3-4 mg/kg, route intravenous", "conditions": "in vivo", "method_in_brief": "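Kidney and ileum taken from the H1435 nude-mouse study (six i.v. injections). Formalin-fixed for 24 h, paraffin-embedded, and cut into 4 µm sections. Sections deparaffinized in xylene, rehydrated through an ethanol series, stained in Harris hematoxylin for 50 s with eosin, then dehydrated and mounted. Morphology assessed by microscopy.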"}, "[11]": {"assay": "Toxicity in pentyl PABC-doxazolidine-treated NOD/SCID mouse xenografted with human HepG2 cells expressing CES2 gene assessed as mortality rate at 5 mg/kg, iv administered on day 45 after tumor implantation", "type": "organism-based", "parameters": "dose 5 mg/kg, route intravenous", "conditions": "in vivo, read-out: Activity", "method_in_brief": "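NOD/SCID females carried s.c. left-flank N-Hep G2 xenografts (about 1.5 × 10⁷ cells). They first received i.v. 3 mg/kg Dox-equivalent on days 7, 14 and 21. The same group was then redosed i.v. at 5 mg/kg on days 45 and 52 in 5% DMSO/95% D5W. There were 10 mice per group. Deaths were counted to the end of the study.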"}, "NCI-H1435 [12]": {"tested_on": "NCI-H1435", "assay": "Antitumor activity against human NCI-H1435 cells expressing CES2 gene xenografted in pentyl PABC-doxazolidine-pretreated athymic nude mouse assessed as inhibition of tumor growth at 3 to 4 mg/kg, iv administered on day 56 after tumor implantation", "type": "functional, organism-based", "method_in_brief": "as §2"}, "Mus musculus [13]": {"tested_on": "Mus musculus", "assay": "Toxicity in NOD/SCID mouse xenografted with human HepG2 cells expressing CES2 gene at 3 mg/kg, iv administered on day 7, 14 and 21 after tumor implantation", "type": "organism-based", "parameters": "dose 3 mg/kg, route intravenous", "conditions": "in vivo"}, "Mus musculus [14]": {"tested_on": "Mus musculus", "assay": "Toxicity in athymic nude mouse xenografted with human NCI-H1435 cells expressing CES2 gene assessed as occurrence of diarrhea at 3 to 4 mg/kg, iv administered on day 7, 14 and 21 after tumor implantation", "type": "organism-based", "parameters": "dose 3-4 mg/kg, route intravenous", "conditions": "in vivo"}, "[15]": {"assay": "Cytotoxicity against human NCI-H1435 cells expressing CES2 gene after 5 to 6 days by MTT assay", "type": "functional", "method_in_brief": "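MTT growth assay: 2000–4000 viable cells plated, left overnight at 37 °C in 5% CO₂, then exposed to a range of drug concentrations for 5–6 days. MTT added at 0.4 mg/mL final for 4 h, and formazan dissolved in 0.2 N HCl in 75% isopropanol. Absorbance normalized to vehicle control and IC₅₀ obtained from the curves.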"}, "Mus musculus [16]": {"tested_on": "Mus musculus", "assay": "Toxicity in iv dosed athymic nude mouse xenografted with human NCI-H1435 cells expressing CES2 gene assessed as appearance of cytoplasmic lipid droplets in hepatocytes administered as six injection by hematoxylin/eosin staining-based microscopy", "type": "organism-based, Hepatocyte", "method_in_brief": "as §3"}, "Homo sapiens": {"organism": "Homo sapiens", "assay": "Metabolic stability in human plasma up to 24 hrs by reverse-phase HPLC analysis"}},
  "note": "The source made the active and inactive calls. The calls are words filed in the database; no cut-off is given here.",
  "data": [
    {"smiles": "CCCCCOC(=O)Nc1ccc(COC(=O)N2CO[C@@H]3[C@H](C)O[C@@H](O[C@H]4C[C@](O)(C(=O)CO)Cc5c(O)c6c(c(O)c54)C(=O)c4c(OC)cccc4C6=O)C[C@@H]32)cc1", "values": [
      {"measurement": "Activity", "setting": "Mus musculus [1]", "value": "Toxic"},
      {"measurement": "Activity", "setting": "Mus musculus [2]", "value": "Non-toxic"},
      {"measurement": "Activity", "setting": "Mus musculus [3]", "value": "Active"},
      {"measurement": "Activity", "setting": "Mus musculus [4]", "value": "Non-toxic"},
      {"measurement": "inhibition", "setting": "HepG2", "value": "inactive"},
      {"measurement": "inhibition", "setting": "NCI-H1435 [5]", "value": "Active"},
      {"measurement": "Activity", "setting": "Mus musculus [6]", "value": "Non-toxic"},
      {"measurement": "inhibition", "setting": "NCI-H1435 [7]", "value": "Active"},
      {"measurement": "Activity", "setting": "NCI-H1435 [8]", "value": "inactive"},
      {"measurement": "GI50", "setting": "NCI-H460", "value": 447, "unit": "nM"},
      {"measurement": "Activity", "setting": "Mus musculus [9]", "value": "Non-toxic"},
      {"measurement": "Activity", "setting": "Mus musculus [10]", "value": "Non-toxic"},
      {"measurement": "mortality", "setting": "[11]", "value": 60, "unit": "%"},
      {"measurement": "inhibition", "setting": "NCI-H1435 [12]", "value": "Active"},
      {"measurement": "Activity", "setting": "Mus musculus [13]", "value": "Non-toxic"},
      {"measurement": "Activity", "setting": "Mus musculus [14]", "value": "Non-toxic"},
      {"measurement": "logIC50", "setting": "[15]", "value": -6.92},
      {"measurement": "Activity", "setting": "Mus musculus [16]", "value": "Dose-dependent effect"},
      {"measurement": "remaining at 24 h", "setting": "Homo sapiens", "value": 75, "unit": "%"}
    ]}
  ]
}
